Results reported in ChEMBL document CHEMBL6109036, “Azo derivatives of monoterpenes as anti-Helicobacter pylori agents: from synthesis to structure-based target investigation” (RSC Med Chem, 2025).
Converted amounts (≈) assume the structure as drawn.

Assays:
Format in all cases: functional
Helicobacter pylori [1] = assay: Bactericidal against Helicobacter pylori Clinical isolate F4 measured after 72 hrs of incubation under microaerophilic conditions by modified broth dilution method; conditions: read-out: MBC99.9
Summary of the method: (§1)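 H. pylori (NCTC 11637, F1, 23, F4). Wells with no visible growth in the MIC assay spotted (10 μL) onto Skirrow agar. Plates incubated 72 h at 37 °C, microaerophilic, 100% humidity. MBC = concentration killing 99.9% of the initial inoculum. Triplicate, on at least three different days.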

Helicobacter pylori [2] = assay: Bactericidal activity against Helicobacter pylori Clinical isolate F1 measured after 72 hrs of incubation under microaerophilic conditions by modified broth dilution method; conditions: read-out: MBC99.9; summary of the method: as §1
Helicobacter pylori [3] = assay: Anti-bacterial activity against Helicobacter pylori Clinical isolate F1 measured after 72 hrs incubation by modified broth dilution method
Helicobacter pylori [4] = assay: Anti-bacterial activity against Helicobacter pylori Clinical isolate F4 measured after 72 hrs incubation by modified broth dilution method
Helicobacter pylori [5] = assay: Bactericidal activity against Helicobacter pylori NCTC 11637 measured after 72 hrs of incubation under microaerophilic conditions by modified broth dilution method; conditions: read-out: MBC99.9; summary of the method: as §1
Helicobacter pylori [6] = assay: Bactericidal activity against Helicobacter pylori Clinical isolate 23 measured after 72 hrs of incubation under microaerophilic conditions by modified broth dilution method; conditions: read-out: MBC99.9; summary of the method: as §1
Helicobacter pylori [7] = assay: Anti-bacterial activity against Helicobacter pylori NCTC 11637 measured after 72 hrs incubation by modified broth dilution method
Helicobacter pylori [8] = assay: Anti-bacterial activity against Helicobacter pylori Clinical isolate 23 measured after 72 hrs incubation by modified broth dilution method
Helicobacter pylori [9] = assay: Anti-bacterial activity against Helicobacter pylori measured after 72 hrs incubation by modified broth dilution method
Helicobacter pylori [10] = assay: Bactericidal against Helicobacter pylori measured after 72 hrs of incubation under microaerophilic conditions by modified broth dilution method
Summary of the method: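 Wells with no visible growth in the MIC assay spotted (10 μL) onto Skirrow agar. Plates incubated 72 h at 37 °C, microaerophilic, 100% humidity. Triplicate, on at least three different days.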

Cc1cc(O)c(C(C)C)cc1/N=N/c1ccccc1Cl
MBC (Helicobacter pylori [1]): 4 mg/L (≈ 13.9 µM) | MBC (Helicobacter pylori [2]): 4 mg/L (≈ 13.9 µM) | MIC (Helicobacter pylori [3]): 4 mg/L (≈ 13.9 µM) | MIC (Helicobacter pylori [4]): 4 mg/L (≈ 13.9 µM) | MBC (Helicobacter pylori [5]): 4 mg/L (≈ 13.9 µM) | MBC (Helicobacter pylori [6]): 8 mg/L (≈ 27.7 µM) | MIC (Helicobacter pylori [7]): 4 mg/L (≈ 13.9 µM) | MIC (Helicobacter pylori [8]): 4 mg/L (≈ 13.9 µM) | MIC50 (Helicobacter pylori [9]): 4 mg/L (≈ 13.9 µM) | MIC90 (Helicobacter pylori [9]): 4 mg/L (≈ 13.9 µM) | MBC90 (Helicobacter pylori [10]): 8 mg/L (≈ 27.7 µM)

COc1ccc(/N=N/c2cc(C(C)C)c(OC(=S)N(C)C)cc2C)cc1
MBC (Helicobacter pylori [1]): 128 mg/L (≈ 345 µM) | MBC (Helicobacter pylori [2]): > 128 mg/L | MIC (Helicobacter pylori [3]): 128 mg/L (≈ 345 µM) | MIC (Helicobacter pylori [4]): 128 mg/L (≈ 345 µM) | MBC (Helicobacter pylori [5]): > 128 mg/L | MBC (Helicobacter pylori [6]): 128 mg/L (≈ 345 µM) | MIC (Helicobacter pylori [7]): > 128 mg/L | MIC (Helicobacter pylori [8]): 128 mg/L (≈ 345 µM) | MIC50 (Helicobacter pylori [9]): 128 mg/L (≈ 345 µM) | MIC90 (Helicobacter pylori [9]): > 128 mg/L | MBC90 (Helicobacter pylori [10]): >128 mg/L

COc1ccc(/N=N/c2cc(C(C)C)c(OC(C)=O)cc2C)cc1
MBC (Helicobacter pylori [1]): 128 mg/L (≈ 392 µM) | MBC (Helicobacter pylori [2]): 128 mg/L (≈ 392 µM) | MIC (Helicobacter pylori [3]): 128 mg/L (≈ 392 µM) | MIC (Helicobacter pylori [4]): 64 mg/L (≈ 196 µM) | MBC (Helicobacter pylori [5]): 128 mg/L (≈ 392 µM) | MBC (Helicobacter pylori [6]): 64 mg/L (≈ 196 µM) | MIC (Helicobacter pylori [7]): 128 mg/L (≈ 392 µM) | MIC (Helicobacter pylori [8]): 64 mg/L (≈ 196 µM) | MIC50 (Helicobacter pylori [9]): 64 mg/L (≈ 196 µM) | MIC90 (Helicobacter pylori [9]): 128 mg/L (≈ 392 µM) | MBC90 (Helicobacter pylori [10]): 128 mg/L (≈ 392 µM)

COc1ccc(/N=N/c2cc(C(C)C)c(O)cc2C)cc1
MBC (Helicobacter pylori [1]): 2 mg/L (≈ 7.03 µM) | MBC (Helicobacter pylori [2]): 4 mg/L (≈ 14.1 µM) | MIC (Helicobacter pylori [3]): 4 mg/L (≈ 14.1 µM) | MIC (Helicobacter pylori [4]): 2 mg/L (≈ 7.03 µM) | MBC (Helicobacter pylori [5]): 4 mg/L (≈ 14.1 µM) | MBC (Helicobacter pylori [6]): 4 mg/L (≈ 14.1 µM) | MIC (Helicobacter pylori [7]): 4 mg/L (≈ 14.1 µM) | MIC (Helicobacter pylori [8]): 4 mg/L (≈ 14.1 µM) | MIC50 (Helicobacter pylori [9]): 4 mg/L (≈ 14.1 µM) | MIC90 (Helicobacter pylori [9]): 4 mg/L (≈ 14.1 µM) | MBC90 (Helicobacter pylori [10]): 4 mg/L (≈ 14.1 µM)

COc1ccc(/N=N/c2cc(C(C)C)c(OC)cc2C)cc1
MBC (Helicobacter pylori [1]): 128 mg/L (≈ 429 µM) | MBC (Helicobacter pylori [2]): > 128 mg/L | MIC (Helicobacter pylori [3]): 128 mg/L (≈ 429 µM) | MIC (Helicobacter pylori [4]): 128 mg/L (≈ 429 µM) | MBC (Helicobacter pylori [5]): > 128 mg/L | MBC (Helicobacter pylori [6]): > 128 mg/L | MIC (Helicobacter pylori [7]): > 128 mg/L | MIC (Helicobacter pylori [8]): > 128 mg/L | MIC50 (Helicobacter pylori [9]): 128 mg/L (≈ 429 µM) | MIC90 (Helicobacter pylori [9]): > 128 mg/L | MBC90 (Helicobacter pylori [10]): >128 mg/L
